Data taken from ChEMBL document CHEMBL4316593 (Eur J Med Chem, 2019).

Legend:
[1] = Inhibition of RTK/PI3K/AKT/mTOR signaling in human U87 cells assessed as up regulation of STC2 gene expression at cytotoxic IC50 measured after 48 hrs relative to control; assay type: cell-based; details: U-87MG ATCC
U-87 MG [2] = assay: Induction of apoptosis in human U87 cells assessed as change in JUN gene expression at cytotoxic IC50 measured after 48 hrs […] relative to control; assay type: functional, U-87MG ATCC
In short: (§1)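 U87 cells grown in MEM with 10% FBS at 37°C, 5% CO2. Cells exposed to IC50 of test compound for 48 hrs, alongside untreated and cisplatin controls, each condition in triplicate. RNA isolated and profiled; differential expression called with DESeq2 (q-value < 0.05, fold change > 1.5), fold change versus untreated.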

U-87 MG [3] = assay: Cell cycle arrest in human U87 cells assessed as change in CDK1 gene expression at cytotoxic IC50 measured after 48 hrs […] relative to control; assay type: functional, U-87MG ATCC
In short: (§2)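 U87 expression profiling. Cells incubated 48hrs at 37°C, 5% CO₂ with the IC₅₀ concentration, alongside a cisplatin and an untreated control, in triplicate. RNA was isolated by one common protocol and profiled. DEGs were called with DESeq2 (q < 0.05, fold change > 1.5) and expressed as fold change versus untreated.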

[4] = Inhibition of RTK/PI3K/AKT/mTOR signaling in human U87 cells assessed as up regulation of RPS14 gene expression at cytotoxic IC50 measured after 48 hrs relative to control; assay type: cell-based; details: U-87MG ATCC
In short: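 U87 cells were exposed for 48 hrs at 37°C under 5% CO₂, with cisplatin and untreated controls, all in triplicate. RNA was isolated by the same protocol for every sample and expression profiled from mapped reads. Differential expression against untreated cells was called in DESeq2 (q-value < 0.05, fold change > 1.5).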

U-87 MG [5] = assay: Induction of apoptosis in human U87 cells assessed as change in MAPK8 gene expression at cytotoxic IC50 measured after 48 hrs […] relative to control; assay type: functional, U-87MG ATCC; in short: as §1
[6] = Inhibition of RTK/PI3K/AKT/mTOR signaling in human U87 cells assessed as up regulation of erythrocyte membrane protein band 4.1 gene expression at cytotoxic IC50 measured after 48 hrs relative to control; assay type: cell-based
[7] = Inhibition of RTK/PI3K/AKT/mTOR signaling in human U87 cells assessed as up regulation of UPK1A-AS1 gene expression at cytotoxic IC50 measured after 48 hrs relative to control; assay type: cell-based; details: U-87MG ATCC
[8] = Inhibition of RTK/PI3K/AKT/mTOR signaling in human U87 cells assessed as up regulation of AHNAK2 gene expression at cytotoxic IC50 measured after 48 hrs relative to control; assay type: cell-based; details: U-87MG ATCC
In short: (§3)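 Cells were exposed for 48hrs at 37°C in humidified 5% CO₂ to the compound at its previously determined IC₅₀, with Cisplatin at its IC₅₀ and an untreated negative control alongside. Each condition was run in triplicate. RNA was isolated from all samples by the same protocol. Genes were called differentially expressed by DESeq2 at q-value < 0.05 and fold change > 1.5.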

[9] = Inhibition of RTK/PI3K/AKT/mTOR signaling in human U87 cells assessed as down regulation of SAFB2 gene expression at cytotoxic IC50 measured after 48 hrs relative to control; assay type: cell-based; details: U-87MG ATCC; in short: as §3
[10] = Inhibition of RTK/PI3K/AKT/mTOR signaling in human U87 cells assessed as down regulation of EIF1B gene expression at cytotoxic IC50 measured after 48 hrs relative to control; assay type: cell-based; details: U-87MG ATCC; in short: as §1
[11] = Inhibition of RTK/PI3K/AKT/mTOR signaling in human U87 cells assessed as up regulation of single Ig and TIR domain containing gene expression at cytotoxic IC50 measured after 48 hrs relative to control; assay type: cell-based; details: U-87MG ATCC
[12] = Inhibition of RTK/PI3K/AKT/mTOR signaling in human U87 cells assessed as up regulation of RHOA gene expression at cytotoxic IC50 measured after 48 hrs relative to control; assay type: cell-based; details: U-87MG ATCC; in short: as §3
[13] = Inhibition of RTK/PI3K/AKT/mTOR signaling in human U87 cells assessed as up regulation of KCMF1 gene expression at cytotoxic IC50 measured after 48 hrs relative to control; assay type: cell-based; details: U-87MG ATCC; in short: as §3
[14] = Inhibition of RTK/PI3K/AKT/mTOR signaling in human U87 cells assessed as down regulation of WDR62 gene expression at cytotoxic IC50 measured after 48 hrs relative to control; assay type: cell-based; details: U-87MG ATCC; in short: as §3
U-87 MG [15] = assay: Cell cycle arrest in human U87 cells assessed as change in PKMYT1 gene expression at cytotoxic IC50 measured after 48 hrs […] relative to control; assay type: functional, U-87MG ATCC; in short: as §2
[16] = Inhibition of RTK/PI3K/AKT/mTOR signaling in human U87 cells assessed as down regulation of HELLS gene expression at cytotoxic IC50 measured after 48 hrs relative to control; assay type: cell-based; details: U-87MG ATCC; in short: as §1
U-87 MG [17] = assay: Cell cycle arrest in human U87 cells assessed as change in CDKN1A gene expression at cytotoxic IC50 measured after 48 hrs […] relative to control; assay type: functional, U-87MG ATCC; in short: as §2
[18] = Inhibition of RTK/PI3K/AKT/mTOR signaling in human U87 cells assessed as down regulation of PHIP gene expression at cytotoxic IC50 measured after 48 hrs relative to control; assay type: cell-based; details: U-87MG ATCC; in short: as §3
U-87 MG [19] = assay: Induction of apoptosis in human U87 cells assessed as change in GADD45B gene expression at cytotoxic IC50 measured after 48 hrs […] relative to control; assay type: functional, U-87MG ATCC; in short: as §1
[20] = Inhibition of RTK/PI3K/AKT/mTOR signaling in human U87 cells assessed as down regulation of TEX14 gene expression at cytotoxic IC50 measured after 48 hrs relative to control; assay type: cell-based; details: U-87MG ATCC; in short: as §3
[21] = Inhibition of RTK/PI3K/AKT/mTOR signaling in human U87 cells assessed as up regulation of MRG domain binding protein gene expression at cytotoxic IC50 measured after 48 hrs relative to control; assay type: cell-based; details: U-87MG ATCC; in short: as §3
U-87 MG [22] = assay: Induction of apoptosis in human U87 cells assessed as change in CTSV gene expression at cytotoxic IC50 measured after 48 hrs […] relative to control; assay type: functional, U-87MG ATCC; in short: as §1
[23] = Inhibition of RTK/PI3K/AKT/mTOR signaling in human U87 cells assessed as up regulation of mesencephalic astrocyte derived neurotrophic factor gene expression at cytotoxic IC50 measured after 48 hrs relative to control; assay type: cell-based
[24] = Inhibition of RTK/PI3K/AKT/mTOR signaling in human U87 cells assessed as down regulation of DEF8 gene expression at cytotoxic IC50 measured after 48 hrs relative to control; assay type: cell-based; details: U-87MG ATCC; in short: as §1
[25] = Inhibition of RTK/PI3K/AKT/mTOR signaling in human U87 cells assessed as down regulation of ZYG11B gene expression at cytotoxic IC50 measured after 48 hrs relative to control; assay type: cell-based; details: U-87MG ATCC; in short: as §3
U-87 MG [26] = assay: Cell cycle arrest in human U87 cells assessed as change in ESPL1 gene expression at cytotoxic IC50 measured after 48 hrs […] relative to control; assay type: functional, U-87MG ATCC; in short: as §2
[27] = Inhibition of RTK/PI3K/AKT/mTOR signaling in human U87 cells assessed as up regulation of TOMM22 gene expression at cytotoxic IC50 measured after 48 hrs relative to control; assay type: cell-based; details: U-87MG ATCC
[28] = Inhibition of RTK/PI3K/AKT/mTOR signaling in human U87 cells assessed as up regulation of AXL gene expression at cytotoxic IC50 measured after 48 hrs relative to control; assay type: cell-based; details: U-87MG ATCC; in short: as §3

CC(=O)C(=NNc1ccccc1C#N)C(C)=O
log2FC [1]: 3.02 | log2FC (U-87 MG [2]): -3.064 | fold change (FC) (U-87 MG [3]): 1.569 | log2FC [4]: 0.607 | log2FC (U-87 MG [5]): -1.076 | log2FC [6]: 1.26 | log2FC [7]: 2.69 | log2FC [8]: 0.621 | log2FC [9]: -0.69 | log2FC [10]: -0.906 | log2FC [11]: 0.676 | log2FC [12]: 0.32 | log2FC [13]: 0.499 | log2FC [14]: -1.86 | fold change (FC) (U-87 MG [15]): 1.852 | log2FC [16]: -1.06 | fold change (FC) (U-87 MG [17]): 1.296 | log2FC [18]: -0.753 | log2FC (U-87 MG [19]): -2.899 | log2FC [20]: -3.88 | log2FC [21]: 0.97 | log2FC (U-87 MG [22]): 1.986 | log2FC [23]: 0.684 | log2FC [24]: -0.591 | log2FC [25]: -0.823 | fold change (FC) (U-87 MG [26]): 2.307 | log2FC [27]: 0.475 | log2FC [28]: 1.89
